Tests used:
[1] = system: human; experiment: concentration in blood after dosing; settings: 40 min; dosed: phenacetin; 0.25 g; oral; male
Method in brief: (§1)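 Sampling and analytical methods are those of each source and frequently went unreported. The concentration-versus-time and amount-versus-time points were compiled from published in vivo toxicokinetic studies and two structured collections. Most were digitised from plot screenshots with WebPlotDigitizer, with others copied from tables, in the reported units.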

[2] = system: human; experiment: concentration in blood after dosing; settings: dosed: phenacetin, 250 mg, iv, male
Method in brief: as §1

[3] = system: human; experiment: concentration in blood after dosing; settings: dosed: phenacetin, 250 mg, iv, male; remark: listed apart in the source
Method in brief: as §1

[4] = system: human; experiment: concentration in blood after dosing; settings: dosed: phenacetin, 1 g, oral, male
Method in brief: as §1

[5] = system: rat; experiment: concentration in plasma after dosing; settings: dosed: phenacetin, oral
[6] = system: dog; experiment: concentration in plasma after dosing; settings: dosed: phenacetin, 1 mg/kg, iv, duration: 5 min, male, beagle
Method in brief: as §1

[7] = system: human; experiment: concentration in blood after dosing; settings: dosed: phenacetin, male
Method in brief: as §1

[8] = system: human; experiment: concentration in blood after dosing; settings: dosed: phenacetin, 250 mg, iv, male; remark: listed apart in the source
Method in brief: as §1

[9] = system: human; experiment: concentration in blood after dosing; settings: dosed: phenacetin, 250 mg, iv, male; remark: listed apart in the source
Method in brief: as §1

[10] = system: human; experiment: concentration in blood after dosing; settings: dosed: phenacetin, 250 mg, iv, male; remark: listed apart in the source
Method in brief: as §1

[11] = system: human; experiment: concentration in blood after dosing; settings: dosed: phenacetin, 1 g, oral, male; remark: listed apart in the source
Method in brief: as §1

CCOc1ccc(NC(C)=O)cc1 [phenacetin]
Settings	concentration in blood [ng/mL]
[1]	230

Settings	concentration in blood [ng/mL]	concentration in plasma [ng/mL]
[2], 1 h	640	–
[2], 1.5 h	460	–
[2], 2 h	430	–
[2], 3 h	220	–
[2], 10 min	2610	–
[2], 20 min	1770	–
[2], 40 min	940	–
[3], 1 h	920	–
[3], 1.5 h	820	–
[3], 2 h	590	–
[3], 3 h	330	–
[3], 4 h	150	–
[3], 10 min	3060	–
[3], 20 min	2090	–
[3], 40 min	1180	–
[4], 1 h	4600	–
[4], 1.5 h	1220	–
[4], 2 h	750	–
[4], 3 h	360	–
[4], 4 h	330	–
[4], 5 h	190	–
[4], 20 min	300	–
[4], 40 min	4510	–
[6], 0.2422 h	–	1250
[6], 0.3263 h	–	884
[6], 0.4969 h	–	529
[6], 1.165 h	–	136
[6], 1.67 h	–	63.4
[6], 2.162 h	–	32.4
[6], 3.172 h	–	13.5
[8], 1 h	660	–
[8], 1.5 h	500	–
[8], 2 h	210	–
[8], 3 h	80	–
[8], 10 min	1860	–
[8], 20 min	1080	–
[8], 40 min	980	–
[9], 1 h	740	–
[9], 1.5 h	310	–
[9], 2 h	190	–
[9], 3 h	80	–
[9], 10 min	2920	–
[9], 20 min	1910	–
[9], 40 min	1090	–
[10], 1 h	1540	–
[10], 1.5 h	1010	–
[10], 2 h	690	–
[10], 3 h	180	–
[10], 10 min	3420	–
[10], 20 min	2620	–
[10], 40 min	1890	–
[11], 4 h	2120	–
[11], 5 h	670	–

[5], male, Sprague Dawley
Settings	concentration in plasma [ng/mL]
0.1117 h, 360 mg/kg	14500
0.193 h, 360 mg/kg	24300
0.249 h, 10 mg/kg	2910
0.2743 h, 360 mg/kg	30300
0.5079 h, 360 mg/kg	28500
0.772 h, 360 mg/kg	25500
0.9929 h, 10 mg/kg	193
1.006 h, 360 mg/kg	23900
1.524 h, 360 mg/kg	14300
1.985 h, 10 mg/kg	34.3
2.022 h, 360 mg/kg	11300
3.99 h, 10 mg/kg	12.9
4.033 h, 360 mg/kg	4510
5.995 h, 10 mg/kg	8.58
7.985 h, 10 mg/kg	8.58
8.005 h, 360 mg/kg	913
11.99 h, 360 mg/kg	171
268 s, 10 mg/kg	893

Settings	concentration in blood [ng/mL]	concentration in plasma [µM]
[5], 0.25 h, 250 mg/kg, Wistar	–	129
[5], 0.5 h, 250 mg/kg, Wistar	–	105
[5], 1 h, 250 mg/kg, Wistar	–	92.6
[5], 2 h, 250 mg/kg, Wistar	–	11.5
[5], 3 h, 250 mg/kg, Wistar	–	1.59
[7], 1 h, 0.25 g, oral	180	–
[7], 1 h, 1 g, oral	2750	–
[7], 1 h, 250 mg, iv	670	–
[7], 1.5 h, 1 g, oral	3360	–
[7], 1.5 h, 250 mg, iv	510	–
[7], 2 h, 1 g, oral	1880	–
[7], 2 h, 250 mg, iv	370	–
[7], 3 h, 1 g, oral	820	–
[7], 3 h, 250 mg, iv	240	–
[7], 4 h, 1 g, oral	530	–
[7], 4 h, 250 mg, iv	130	–
[7], 5 h, 1 g, oral	410	–
[7], 10 min, 250 mg, iv	2670	–
[7], 20 min, 0.25 g, oral	340	–
[7], 20 min, 250 mg, iv	1260	–
[7], 40 min, 0.25 g, oral	310	–
[7], 40 min, 250 mg, iv	910	–
